Measurements: ChEMBL document CHEMBL1134319, “Synthesis and antitumor activity of novel C-7 paclitaxel ethers: discovery of BMS-184476” (J Med Chem, 2001)

Experiments:
M109 [1] = experiment: In vivo efficacy against Madison Murine lung carcinoma M109 tumors implanted ip and the drug given ip on days 5 and 8 post implantation; format: functional, Mus musculus
Procedure, shortened: (§1)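 M109 tumor was implanted ip and drug given ip on days 5 and 8 after implantation. Read-out was %T/C of the analogue at its maximum tolerated dose, reported against %T/C for paclitaxel at a historically determined efficacious dose, which is not its MTD. %T/C above 125% is counted as active.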

[2] = Inhibition of tubulin polymerization compared paclitaxel.; format: functional
Procedure, shortened: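 Tubulin polymerization was followed by optical density. The value is the compound concentration giving a change of 0.01 OD/h, expressed as a ratio to the paclitaxel concentration giving the same change.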

HCT-116 = experiment: Inhibitory activity against human colon tumor cell sensitive to paclitaxel.; format: functional, cell-based
[3] = Ratio of IC50 values of HCT116 MDR resistant cell line to HCT-116 sensitive cell line; format: functional
Procedure, shortened: (§2)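 IC50 was measured in the HCT-116/MDR paclitaxel-resistant human colon tumor line and in parental paclitaxel-sensitive HCT-116 cells. The ratio is resistant IC50 divided by sensitive IC50.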

M109 [4] = experiment: In vivo efficacy against Madison Murine lung carcinoma M109 tumors implanted ip and the drug given ip on days 5 and 8 post implantation.; format: functional, Mus musculus; procedure, shortened: as §1
[5] = Ratio of IC50 values of HCT116 MDR resistant cell line to HCT-116 sensitive cell line.; format: functional; procedure, shortened: as §2
M109 [6] = experiment: In vivo efficacy against Madison Murine lung carcinoma M109 tumors implanted sc and the drug given iv every day x 5 beginning 4 days post implantation.; format: functional, Mus musculus
Procedure, shortened: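 Murine M109 tumor was implanted subcutaneously, a site distal to drug administration. Dosing was iv daily ×5 starting 4 days after implant. Activity was expressed as gross log cell kill (LCK) of the analogue at its maximum tolerated dose, alongside LCK for paclitaxel at a historically determined efficacious dose. An LCK of 1 is counted as active.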

Mus musculus [7] = species: Mus musculus; experiment: Gross log cell kill activity at optimal dose of 30 units for q2dx5;26 schedule in mice infected with L2987 (Lung carcinoma) cells; format: functional
Mus musculus [8] = species: Mus musculus; experiment: Gross log cell kill activity at optimal dose of 40 units for q2dx5;10 schedule in mice infected with HCT/pk (Colon ca.) cells.; format: functional
Mus musculus [9] = species: Mus musculus; experiment: Number of cures/total at optimal dose of 30 units for q2dx5;26 schedule in mice infected with L2987 (Lung carcinoma) cells; 0/8; format: functional
Mus musculus [10] = species: Mus musculus; experiment: Number of cures/total at optimal dose of 30 units for q2dx5;12 schedule in mice infected with HOC79 (ovarian ca.) cells; 0/8; format: functional
Mus musculus [11] = species: Mus musculus; experiment: Number of cures/total at optimal dose of 40 units for q2dx5;10 schedule in mice infected with HCT/pk (Colon ca.) cells; 1/8; format: functional
Mus musculus [12] = species: Mus musculus; experiment: Number of cures/total at optimal dose of 2 units for q2dx5;8 schedule in mice infected with A2780 (ovarian carcinoma) cells; 0/8; format: functional
Mus musculus [13] = species: Mus musculus; experiment: Gross log cell kill activity at optimal dose of 2 units for q2dx5;8 schedule in mice infected with A2780 (ovarian carcinoma) cells.; format: functional
Procedure, shortened: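 Staged A2780 tumours in mice. Dosing was intravenous, every other day for 5 doses, starting 8 days after implantation. Optimal dose is the one below the excessively toxic dose. Activity is reported as gross log cell kill.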

Mus musculus [14] = species: Mus musculus; experiment: %T/C at optimal dose of 30 units for q2dx5;12 schedule in mice infected with HOC79 (ovarian ca.) cells.

SMILES	Ratio [2]	IC50 (HCT-116) [nM]	Efficacy (M109 [4])	Ratio [5]	further results
CO[C@H]1C[C@H]2OC[C@@]2(OC(C)=O)C2[C@H](OC(=O)c3ccccc3)[C@]3(O)CC(OC(=O)[C@H](O)[C@@H](NC(=O)OC(C)(C)C)c4ccco4)C(C)=C([C@@H](OC(C)=O)C(=O)[C@@]21C)C3(C)C (some centres not stated)	0.4	1.3	–	–	Efficacy (M109 [1]): 121; Ratio [3]: 1.7
COCO[C@H]1C[C@H]2OC[C@@]2(OC(C)=O)C2[C@H](OC(=O)c3ccccc3)[C@]3(O)CC(OC(=O)[C@H](O)[C@@H](NC(=O)OC(C)(C)C)c4ccco4)C(C)=C([C@@H](OC(C)=O)C(=O)[C@@]21C)C3(C)C (some centres not stated)	0.4	1.3	118	5.6	–
CSCO[C@H]1C[C@H]2OC[C@@]2(OC(C)=O)C2[C@H](OC(=O)c3ccccc3)[C@]3(O)CC(OC(=O)[C@H](O)[C@@H](NC(=O)OC(C)(C)C)c4ccco4)C(C)=C([C@@H](OC(C)=O)C(=O)[C@@]21C)C3(C)C (some centres not stated)	1.6	1.7	104	1	–
COCO[C@H]1C[C@H]2OC[C@@]2(OC(C)=O)C2[C@H](OC(=O)c3ccccc3)[C@]3(O)CC(OC(=O)[C@H](O)[C@@H](NC(=O)OCc4ccccc4)c4ccccc4)C(C)=C([C@@H](OC(C)=O)C(=O)[C@@]21C)C3(C)C (some centres not stated)	0.6	1.4	139	–	–
CSCO[C@H]1C[C@H]2OC[C@@]2(OC(C)=O)C2[C@H](OC(=O)c3ccccc3)[C@]3(O)CC(OC(=O)[C@H](O)[C@@H](NC(=O)OC(C)C)c4ccccc4)C(C)=C([C@@H](OC(C)=O)C(=O)[C@@]21C)C3(C)C (some centres not stated)	1.6	1.7	191	–	Efficacy (M109 [6]): 0.5
CSCO[C@H]1C[C@H]2OC[C@@]2(OC(C)=O)C2[C@H](OC(=O)c3ccccc3)[C@]3(O)CC(OC(=O)[C@H](O)[C@H](C=C(C)C)NC(=O)OC(C)(C)C)C(C)=C([C@@H](OC(C)=O)C(=O)[C@@]21C)C3(C)C (some centres not stated)	1.1	0.7	109	3.3	–
COCCOCO[C@H]1C[C@H]2OC[C@@]2(OC(C)=O)C2[C@H](OC(=O)c3ccccc3)[C@]3(O)CC(OC(=O)[C@H](O)[C@@H](NC(=O)c4ccccc4)c4ccccc4)C(C)=C([C@@H](OC(C)=O)C(=O)[C@@]21C)C3(C)C (some centres not stated)	1.1	0.9	132	–	–
CC(=O)O[C@H]1C(=O)[C@@]2(C)[C@H]([C@H](OC(=O)c3ccccc3)[C@]3(O)C[C@H](OC(=O)[C@H](O)[C@@H](NC(=O)c4ccccc4)c4ccccc4)C(C)=C1C3(C)C)[C@]1(OC(C)=O)CO[C@@H]1C[C@@H]2O [PACLITAXEL]	1	–	–	200	LCK (Mus musculus [7]): 1.3; LCK (Mus musculus [8]): 2.8; C/T (Mus musculus [9]): 0; C/T (Mus musculus [10]): 0; C/T (Mus musculus [11]): 1; C/T (Mus musculus [12]): 0; LCK (Mus musculus [13]): 6.1; %T/C (Mus musculus [14]): 273%
CC(=O)O[C@H]1C(=O)[C@@]2(C)C([C@H](OC(=O)c3ccccc3)[C@]3(O)CC(OC(=O)[C@H](O)[C@@H](NC(=O)OC(C)(C)C)c4ccco4)C(C)=C1C3(C)C)[C@]1(OC(C)=O)CO[C@@H]1C[C@@H]2OCOCCO (some centres not stated)	0.3	1.7	–	4.1	–
CC(=O)O[C@H]1C(=O)[C@@]2(C)C([C@H](OC(=O)c3ccccc3)[C@]3(O)CC(OC(=O)[C@H](O)[C@@H](NC(=O)OC(C)(C)C)c4ccccc4)C(C)=C1C3(C)C)[C@]1(OC(C)=O)CO[C@@H]1C[C@@H]2OCOCCO (some centres not stated)	1.6	1.1	136	0.7	–
CC(=O)O[C@H]1C(=O)[C@@]2(C)C([C@H](OC(=O)c3ccccc3)[C@]3(O)CC(OC(=O)[C@H](O)[C@@H](NC(=O)OC(C)C)c4ccco4)C(C)=C1C3(C)C)[C@]1(OC(C)=O)CO[C@@H]1C[C@@H]2OCOCCO (some centres not stated)	0.3	0.9	145	–	–
COCO[C@H]1C[C@H]2OC[C@@]2(OC(C)=O)C2[C@H](OC(=O)c3ccccc3)[C@]3(O)CC(OC(=O)[C@H](O)[C@@H](NC(=O)c4ccccc4)c4ccccc4)C(C)=C([C@@H](OC(C)=O)C(=O)[C@@]21C)C3(C)C (some centres not stated)	0.5	1.4	192	10	–
CC(=O)O[C@H]1C(=O)[C@@]2(C)C([C@H](OC(=O)c3ccccc3)[C@]3(O)CC(OC(=O)[C@H](O)[C@@H](NC(=O)c4ccccc4)c4ccccc4)C(C)=C1C3(C)C)[C@]1(OC(C)=O)CO[C@@H]1C[C@@H]2OCOCCO (some centres not stated)	1	1.1	238	–	Efficacy (M109 [6]): 0.9
COCO[C@H]1C[C@H]2OC[C@@]2(OC(C)=O)C2[C@H](OC(=O)c3ccccc3)[C@]3(O)CC(OC(=O)[C@H](O)[C@@H](NC(=O)c4ccccc4)c4ccco4)C(C)=C([C@@H](OC(C)=O)C(=O)[C@@]21C)C3(C)C (some centres not stated)	2.3	2.1	–	–	Efficacy (M109 [1]): 115
CSCO[C@H]1C[C@H]2OC[C@@]2(OC(C)=O)C2[C@H](OC(=O)c3ccccc3)[C@]3(O)CC(OC(=O)[C@H](O)[C@@H](NC(=O)c4ccccc4)c4ccco4)C(C)=C([C@@H](OC(C)=O)C(=O)[C@@]21C)C3(C)C (some centres not stated)	1	0.6	191	–	Efficacy (M109 [6]): 1.1
CCOCO[C@H]1C[C@H]2OC[C@@]2(OC(C)=O)C2[C@H](OC(=O)c3ccccc3)[C@]3(O)CC(OC(=O)[C@H](O)[C@@H](NC(=O)c4ccccc4)c4ccccc4)C(C)=C([C@@H](OC(C)=O)C(=O)[C@@]21C)C3(C)C (some centres not stated)	0.6	2.2	132	–	–
COCO[C@H]1C[C@H]2OC[C@@]2(OC(C)=O)C2[C@H](OC(=O)c3ccccc3)[C@]3(O)CC(OC(=O)[C@H](O)[C@@H](NC(=O)OC(C)(C)C)c4ccccc4)C(C)=C([C@@H](OC(C)=O)C(=O)[C@@]21C)C3(C)C (some centres not stated)	0.2	1.1	118	2	–
CCCCOC(=O)N[C@@H](c1ccccc1)[C@@H](O)C(=O)OC1C[C@@]2(O)[C@@H](OC(=O)c3ccccc3)C3[C@](C)(C(=O)[C@H](OC(C)=O)C(=C1C)C2(C)C)[C@@H](OCSC)C[C@H]1OC[C@@]31OC(C)=O (some centres not stated)	0.6	1.2	177	–	Efficacy (M109 [6]): 0.2
